SENP8 block-1: SENP8 protease inhibitors, primary screen, biochemical, luminescence; purified SENP8, Z-RLRGG-aminoluciferin cleavage; inhibition, % at 10 µM; Sentrin-specific protease 8 (Homo sapiens), Q96LD8; hit rate 1.2% among 330,000; in the data active means inhibition above about 50%
SENP7 inh: SENP7 protease inhibitors, primary screen, biochemical, luminescence, uHTS; inhibition, % at 5 µM; hit rate 1.5% among 330,000; recombinant SENP7, Z-RLRGG-aminoluciferin luminescence, 40 min; AID 434973, 2010;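 active means inhibition above about 50% at the single test dose, limit read from the data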
SENP6 inh: SENP6 protease inhibitors, primary screen, biochemical, luminescence, uHTS; AID 2599, 2010; Sentrin-specific protease 6 (Homo sapiens), Q9GZR1; hit rate 1.8% among 330,000; Recombinant SENP6 catalytic domain, aminoluciferin luminescence; inhibition, % at 10 µM;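 active means inhibition above about 50% at the single tested dose, limit read from the data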
Target sequence (Q9GZR1 628-1112 limits assumed): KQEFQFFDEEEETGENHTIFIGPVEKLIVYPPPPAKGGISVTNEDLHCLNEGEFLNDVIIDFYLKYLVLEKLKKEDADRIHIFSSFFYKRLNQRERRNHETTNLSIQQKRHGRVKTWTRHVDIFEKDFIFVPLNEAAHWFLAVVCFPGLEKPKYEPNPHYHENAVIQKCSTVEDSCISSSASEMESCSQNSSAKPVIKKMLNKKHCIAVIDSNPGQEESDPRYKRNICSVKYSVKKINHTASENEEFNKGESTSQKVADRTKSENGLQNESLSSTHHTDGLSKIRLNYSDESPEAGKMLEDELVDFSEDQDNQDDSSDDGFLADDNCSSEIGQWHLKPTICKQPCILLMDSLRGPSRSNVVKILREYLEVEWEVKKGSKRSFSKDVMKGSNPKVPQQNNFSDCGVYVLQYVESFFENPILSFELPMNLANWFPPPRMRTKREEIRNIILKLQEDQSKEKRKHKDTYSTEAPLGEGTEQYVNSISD
SENP8 block-2: human SENP8 protease inhibitors, primary screen, biochemical, fluorescence, Nedd8 protein substrate, uHTS. AID 602440, 2012. inhibition, % at 20 µM. recombinant SENP8. Sentrin-specific protease 8 (Homo sapiens), Q96LD8. hit rate 0.64% among 360,000; in the data active means inhibition mostly above about 40%, no sharp cut-off; inactive means mostly below about 27%
SENP1 FRET inh: human SENP1 catalytic domain inhibitors, primary screen, biochemical, FRET, uHTS; recombinant SENP1 catalytic domain, CyPet-SUMO1-YPet FRET cleavage; inhibition, % at 10 µM; Sentrin-specific protease 1 (Homo sapiens), Q9P0U3; hit rate 0.21% among 360,000;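 active means inhibition at least 30% at 10 µM, raw YFP signal under a set limit, fluorescence ratio 0.5 to 1.5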
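Material: hSENP1 catalytic domain, recombinant; medium: Tris pH 8 with BME, BSA, NP40 and catalase; compound: single concentration of 10 µM compound, 0.5% DMSO final; technique: FRET read of cyan and yellow fluorescence; timing: 50 min enzyme reaction, room temperature, light-protected; reagent: SFCypet-SUMO1-SFYpet substrate at 25 nM; control set: no-enzyme low, enzyme-DMSO high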
SENP8 conf: SENP8 protease inhibitors, retest, confirmation, biochemical, luminescence, single concentration; shares compounds with SENP7 inh; Recombinant SENP8, Z-RLRGG-aminoluciferin luminescence, 60 min; inhibition, % at 12.5 µM; hit rate 40% among 6,200; AID 488912, 2010;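 active means mean inhibition across replicates above about 50%, limit read from the data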
SENP6 confirm: SENP6 protease inhibitors, confirmation, biochemical, luminescence, single concentration | inhibition, % at 12.5 µM | recombinant SENP6, Z-RLRGG-aminoluciferin luminescence | shares compounds with SENP7 inh | hit rate 58% among 6,200 | AID 488915, 2010
SENP7 conf: SENP7 protease inhibitors, retest, confirmation, biochemical, luminescence, single concentration | shares compounds with SENP7 inh | recombinant SENP7, Z-RLRGG-aminoluciferin luminescence, 40 min | inhibition, % at 12.5 µM | hit rate 69% among 6,200 | AID 488917, 2010
Casp3 select: caspase-3 protease inhibitors, confirmation, selectivity assay for SENP inhibitor project, biochemical, single concentration. shares compounds with SENP7 inh. purified caspase-3, Z-DEVD-aminoluciferin luminescence, 60 min. inhibition, % at 12.5 µM. hit rate 60% among 6,200;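 active means mean inhibition above about 50%, limit read from the data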
Target sequence (P42574 28-227 limits assumed): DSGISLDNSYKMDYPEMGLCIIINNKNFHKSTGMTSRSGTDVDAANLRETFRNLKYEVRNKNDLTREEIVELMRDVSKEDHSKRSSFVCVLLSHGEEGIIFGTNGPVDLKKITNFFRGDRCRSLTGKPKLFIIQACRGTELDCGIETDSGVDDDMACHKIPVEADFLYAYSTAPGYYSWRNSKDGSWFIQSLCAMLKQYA
Luc interf: counter-screen for SENP inhibitors: luminescence interference. shares compounds with SENP7 inh. Pre-incubated SENP8/Z-RLRGG-aminoluciferin, luciferase luminescence interference. inhibition, % at 12.5 µM. hit rate 39% among 6,200. AID 488919;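 active means mean inhibition above about 50% when retested at one dose, limit read from the data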
Large screens that a line does not name were inactive (follow-up assays come after a bar, where shown). Compounds with a hit are over-represented: about 2.5% of the library has one in this group of screens.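 How the source made its calls, unless noted: active means mean inhibition above about 50% in the one-dose retest (limit read from the data); inactive means the rest.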

CCOc1ccc(S(=O)(=O)N2CCC(C(=O)NC3CCCCC3)CC2)cc1	none
O=C(O)c1ccccc1N/N=C/c1cc(Br)cc(Br)c1O	SENP8 block-1 92, SENP6 inh 102 | SENP8 conf 94 | SENP6 confirm 98 | SENP7 conf 97 | Casp3 select 70 | Luc interf inactive
CCOC(=O)Cc1csc(NC(=O)C(NC(=O)C2CCC(C)CC2)C(C)C)n1 (centres undefined)	none
CCNS(=O)(=O)c1ccc2c(c1)NCC2	none
Cc1ccccc1-c1noc(-c2ccc(Cl)cc2)n1	SENP7 inh 79 | SENP8 conf inactive | SENP6 confirm inactive | SENP7 conf inactive | Casp3 select inactive | Luc interf inactive
Cc1cc(O)c(/C=N/Nc2ccccc2Cl)c(=O)o1	SENP8 block-1 74, SENP6 inh 84 | SENP8 conf 72 | SENP6 confirm 68 | SENP7 conf 87 | Casp3 select 88 | Luc interf 63
CCOC(=O)N/N=C\c1ccc(OC(=O)c2ccc3c(c2)OCO3)cc1	SENP8 block-1 58, SENP7 inh 72, SENP6 inh 66 | SENP8 conf inactive | SENP6 confirm inactive | SENP7 conf inactive | Casp3 select inactive | Luc interf inactive
O=C(Nc1nc2ccc(F)cc2s1)C1=NN(c2ccccc2)C(=O)CC1	SENP6 inh 55.4 | SENP8 conf inactive | SENP6 confirm inactive | SENP7 conf inactive | Casp3 select inactive | Luc interf inactive
COc1ccc(-n2c(NC(=O)c3ccco3)c(C#N)c3nc4ccccc4nc32)cc1	SENP8 block-1 95, SENP7 inh 87, SENP6 inh 97 | SENP8 conf inactive | SENP6 confirm 68 | SENP7 conf 54 | Casp3 select inactive | Luc interf inactive
CSc1cnc2c(=O)n(C)c(=O)[nH]c2n1	none
COc1cc(/C=N/NC(=O)c2ccncc2)c([N+](=O)[O-])cc1OC	none
O=c1cc(-c2ccc(O)cc2)oc2ccc3ccccc3c12	SENP8 block-1 98, SENP7 inh 99, SENP6 inh 97 | SENP8 conf 97 | SENP6 confirm 100 | SENP7 conf 103 | Casp3 select 99 | Luc interf 83
c1ccc2sc(Nc3nc4cc5c(cc4s3)OCO5)nc2c1	SENP7 inh 64 | SENP8 conf inactive | SENP6 confirm inactive | SENP7 conf inactive | Casp3 select inactive | Luc interf inactive
CCc1cc2c(cc3c(=O)n(CC(=O)NCCCN4CCCCCC4)nc(CC)n32)s1	none
C/C(=N\Nc1nncc2ccccc12)c1ccc(O)cc1	SENP6 inh 67 | SENP8 conf inactive | SENP6 confirm inactive | SENP7 conf inactive | Casp3 select inactive | Luc interf inactive
N#CC(c1ccccc1)c1ccc2c(C(F)(F)F)cc(C(F)(F)F)nc2n1 (centres undefined)	none
NC(CSCc1cccc(Br)c1)C(=O)O (centres undefined)	none
N#CCCCC#Cc1ccc2c(c1)COc1c3ccccc3nn1-2	SENP8 block-1 90, SENP7 inh 89, SENP6 inh 93 | SENP8 conf 51 | SENP6 confirm 96 | SENP7 conf 66 | Casp3 select 68 | Luc interf inactive
Cc1c(Cl)cnc(NC(=O)COC(=O)c2cccs2)c1Cl	none
COc1ccc(CCNC(=O)c2cc3cc(F)ccc3nc2C)cc1OC	none
O=C(/C=C/c1ccco1)N1CCc2ccccc21	SENP8 block-1 91.2, SENP7 inh 90.8, SENP6 inh 93.4 | SENP8 conf inactive | SENP6 confirm 96.0 | SENP7 conf 101.8 | Casp3 select 96.7 | Luc interf 94.2
C(/C=C/c1ccccc1)=N/N1CCN(c2ccccc2)CC1	SENP7 inh 61 | SENP8 conf inactive | SENP6 confirm inactive | SENP7 conf inactive | Casp3 select inactive | Luc interf inactive
COc1ccc(C(=O)OCC(=O)c2ccccc2)cc1S(=O)(=O)N1CCOCC1	none
CC(C)(C)C1CCC(=NNC(=O)C(=O)NC2CCCCC2)CC1 (centres undefined)	none
CC(C)(C)c1ccc(C(=O)NCCNC(=O)c2ccco2)cc1	none
O=C(Nc1cccnc1Cl)c1noc2c1CCc1ccccc1-2	SENP7 inh 65 | SENP8 conf inactive | SENP6 confirm inactive | SENP7 conf inactive | Casp3 select inactive | Luc interf inactive
Cc1ccc2c(c1)NC(=O)c1cccnc1N2	SENP6 inh 52 | SENP8 conf inactive | SENP6 confirm inactive | SENP7 conf 65 | Casp3 select 63 | Luc interf inactive
COc1ccc2c(=O)c(-c3nc(C)cs3)coc2c1	SENP8 block-1 90.6, SENP7 inh 96.0, SENP6 inh 93.5 | SENP8 conf inactive | SENP6 confirm 52.8 | SENP7 conf 84.4 | Casp3 select 75.9 | Luc interf 57.3
O=c1c2ccccc2ncn1Cc1cccc2ccccc12	none
C[C@@H](CO)NC(=O)c1ccc2c3n(nc2c1)-c1ccccc1CO3	SENP6 inh 57 | SENP8 conf 65 | SENP6 confirm 66 | SENP7 conf 92 | Casp3 select 91 | Luc interf 70
CCC(=O)Nc1c(C#N)c2nc3ccccc3nc2n1-c1ccccc1C	SENP6 inh 54.5 | SENP8 conf inactive | SENP6 confirm inactive | SENP7 conf inactive | Casp3 select inactive | Luc interf inactive
CCN(CC)S(=O)(=O)c1ccc(C(=O)NNC(=O)C2CCN(S(=O)(=O)c3ccc(Cl)cc3)CC2)cc1	none
COc1ccc(/C=C(\NC(=O)c2ccc(C)cc2)C(=O)NCCCn2ccnc2)cc1OC	none
COc1ccc(NC(=O)C2Cc3c(-c4cccc(C(C)=O)c4)ccnc3O2)cc1 (centres undefined)	none (no result: SENP8 block-1, SENP7 inh, SENP6 inh)
O=C(O)COn1c(-c2ccc(Cl)cc2)nc2ccc(Cl)cc21	none

Screens: PubChem BioAssay, Sanford-Burnham Center for Chemical Genomics
